# Experimental data taken from paper PMC6231235 (Science translational medicine, 2017).
# Tested on: human FXa
# Experiment: In vitro neutralization of anti-FXa activity by protamine
# Type: biochemical
# Settings: sample at 25 x IC50, protamine 0 to 90 μg/ml
# Summary of the method: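 Human plasma is combined with a fixed test-compound stock set per construct and protamine chloride in PBS (0 to 90 μg/ml solutions), then held 5 min at room temperature. The mixture then goes into the chromogenic anti-FXa assay: human FXa for 4 min at room temperature, S-2765 substrate, and A405 read continuously for 5 min.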
compound,measurement,value
CO[C@H]1O[C@H](COS(=O)(=O)O)[C@@H](O[C@@H]2O[C@@H](C(=O)O)[C@@H](O[C@H]3O[C@H](COS(=O)(=O)O)[C@@H](O[C@@H]4O[C@H](C(=O)O)[C@@H](O[C@H]5O[C@H](COS(=O)(=O)O)[C@@H](O)[C@H](O)[C@H]5NS(=O)(=O)O)[C@H](O)[C@H]4O)[C@H](OS(=O)(=O)O)[C@H]3NS(=O)(=O)O)[C@H](O)[C@H]2OS(=O)(=O)O)[C@H](O)[C@H]1NS(=O)(=O)O [Fondaparinux],neutralization of anti-FXa activity by protamine in vitro,completely insensitive
